S1P1 ag pot = agonists and agonism potentiators of human S1P1 receptor; P21453; S1P1 CRE-bla cells, forskolin, beta-lactamase FRET, potentiator mode; S1P1 agonist co-added at EC20, 2 nM; 100% = saturating reference agonist, 0% = basal; activation, % at 9.5 µM; 56,000 tested, 0.57% active; AID 449;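 active = activation above a cutoff set at the mean activation of all tested compounds plus 3 SD, cut at about 54% in these data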;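 also: forskolin at 4 µM as EC80 and the EC20 agonist is SEW2871; 100% = SEW2871 at its EC100 plus forskolin at EC80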
Target sequence (P21453 whole entry, looked up): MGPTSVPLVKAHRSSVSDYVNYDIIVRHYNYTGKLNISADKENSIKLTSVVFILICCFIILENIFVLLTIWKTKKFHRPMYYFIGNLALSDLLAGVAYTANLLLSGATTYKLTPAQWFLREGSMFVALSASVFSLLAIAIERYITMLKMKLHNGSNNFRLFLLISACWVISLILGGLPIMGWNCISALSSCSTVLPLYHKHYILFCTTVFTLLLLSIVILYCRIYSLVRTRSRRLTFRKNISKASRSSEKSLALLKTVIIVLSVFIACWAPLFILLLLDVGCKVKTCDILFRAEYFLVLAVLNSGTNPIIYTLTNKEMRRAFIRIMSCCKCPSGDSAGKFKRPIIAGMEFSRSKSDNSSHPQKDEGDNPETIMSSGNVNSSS
D1 mod = allosteric modulators of human D1 dopamine receptor; P21728; HEK293 D1, CRE-luciferase, dopamine EC30 potentiation; actives deviate in either direction; B-score at 10 µM; 58,000 tested, 5.9% active;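 active = luminescence count or its row- and column-corrected plate score outside the 99.7% band of the plate's sample wells, on either side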
S1P3 ag = agonists of human S1P3 receptor | Q99500 | S1P3 NFAT-BLA reporter cells, agonism, FRET ratio; relative to 1 µM S1P, basal subtracted | activation, % at 4.5 µM | 60,000 tested, 0.1% active;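 active = activation above the screen-wide mean plus 3 SD, cut at about 4.5% in these data, passing the limit was not always enough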
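Benchmarks: high control 1 µM S1P / System: stable CHO line with human S1P3, Gα16, NFAT-BLA reporter / Dosing: single compound concentration, 4.5 µM final / Timing: 4 h compound at 37 °C, 2 h substrate at RT / Measured by: FRET β-lactamase substrate fluorescence, excitation 405 nm, 460/535 nm emission ratio, background-subtracted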
M1 ag = activates the M1 muscarinic receptor; CHO-M1 cells, Fluo-4 calcium fluorescence, agonist mode; stronger effect = higher value; B-score at 10 µM; 64,000 tested, 3% active;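 active = fluorescence rise, raw or as B-score row- and column-corrected plate score, outside the 99.7% band of its plate's samples, either direction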
M1 antagonist = antagonists of rat M1 muscarinic receptor; B-score at 10 µM; CHO-M1 cells, Fluo-4 calcium, ACh EC80 antagonist mode; stronger effect = lower value; AID 628; 64,000 tested, 3.4% active;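 active = calcium fluorescence response, raw or row-and-column corrected B-score, differing from the plate sample mean either way at a set confidence level, mostly lower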
M1 agonist conf = rat M1 muscarinic agonism, confirmation; shares compounds with M1 ag; CHO-M1 cells, Fluo-4 calcium fluorescence, agonist mode; actives lie on both sides; fluorescence change (max-min) at 10 µM; 1,700 tested, 19% active; AID 1488;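 active = fluorescence change differs from the solvent-only DMSO control mean at a set confidence level in both duplicate runs; inconclusive = differs from solvent-only control mean in just one of two runs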;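 also: an EC20 dose of acetylcholine follows compound addition during the same imaging run; raw fluorescence intensity difference in instrument units with no normalization to controls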
M4 agonist ctr = activates rat M4 receptor in counter-screen for M1 agonists. shares compounds with M1 ag. CHO M4/Gqi5 cells, Fluo-4 calcium fluorescence, agonist mode; actives lie on both sides. fluorescence change (max-min) at 10 µM. 1,700 tested, 9% active. AID 1741;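 active = fluorescence change differing from the plate's solvent-only control wells at 99.7% confidence in both duplicates, whether higher or lower; inconclusive = differs from solvent controls in only one of two duplicates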
Active calls of the source: *; u = inconclusive; x = not tested or not shown. Only some compounds are listed: those with a hit (about 11% of all), similar ones and a draw of the others.

SMILES	S1P1 ag pot	D1 mod	S1P3 ag	M1 ag	M1 antagonist	M1 agonist conf	M4 agonist ctr
Cc1nnc(NC(=O)C2CCCN(S(=O)(=O)c3ccccc3C(F)(F)F)C2)s1 (centres undefined)	-7	1.2	-1	16*	0.17	-30	-44
CCOC(=O)CCSc1nnc(-c2cccnc2)n1-c1ccccc1OC	3	-1.2	2	-0.55	-0.83	x	x
O=C(NCC1CCCO1)C1CCN(C(=O)c2ccc(Br)cc2)CC1 (centres undefined)	x	-0.45	0	-0.018	-0.65	x	x
Cn1c(=O)[nH]c(=O)c2c1nc(N(CCO)Cc1ccccc1)n2CCCc1ccccc1	x	x	x	0.36	-0.18	x	x
Cc1cccc2cc3c(N)c(C#N)sc3nc12	-5	0.074	0	8.6*	0.27	8.9	u
Cn1c(CN2CCCCC2)nc2cc(NS(=O)(=O)c3ccc(Cl)cc3)ccc21	x	0.52	-1	-1.6	-0.86	x	x
Cc1cc(C(=O)N2CCN(Cc3ccc4c(c3)OCO4)CC2)cs1	1	-2.4	-1	-0.1	0.012	x	x
O=C(NCc1ccco1)C1CCCN(S(=O)(=O)c2cccc3cccnc23)C1 (centres undefined)	-21	-0.55	2	1.7	0.99	x	x
CC1(C)CC(=O)C(C=Nc2ccc3cn[nH]c3c2)=C(O)C1	13	1.7	-2	-1	-0.16	x	x
Cc1cc(C(=O)CSc2nc3ccccc3c(=O)n2C)c(C)n1Cc1ccc2c(c1)OCO2	62*	-2.9	0	5.7*	-0.28	-19	-1.2
COCCNC(=O)C1CCCN(c2ncccn2)C1 (centres undefined)	-1	-0.082	0	0.51	0.28	x	x
CCC(C)c1ccc(O)c(NC(=O)c2ncn[nH]2)c1 (centres undefined)	x	0.18	-1	12*	0.78	-24*	-37
O=C1N(CCCCN2C(=O)C3(OCCO3)c3ccccc32)c2ccccc2C12OCCO2	-11	0.22	-1	3.1*	0.68	-0.35	-7.6
Cc1ccc(-c2nc(CSCC(=O)N3CCCC3)c(C)o2)cc1	7	-0.078	-1	0.58	-0.0082	x	x
COc1ccc(CN(Cc2ccccn2)C(=O)CN2C(=O)C(C)Oc3ccccc32)cc1 (centres undefined)	7	0.23	0	15*	-1.1	-13	-39
Cc1cc(SCC(=O)OCC(=O)N2CCN(C(=O)c3ccco3)CC2)c(C)cc1Br	x	0.0039	x	4.1*	0.11	-5.5	-11
Cc1cccc2cc(CN(Cc3ccc(F)cc3)C(=O)N(C)C)c3nnnn3c12	x	-0.58	x	6.2*	-2.1	u	-21
CCOC(=O)COn1c(=O)c(-c2cccs2)[n+]([O-])c2ccccc21	-10	0.049	-1	88*	-0.076	800*	u
COc1ccc(-c2noc(-c3ccccc3Cl)n2)cc1OC	x	0.24	0	0.47	0.8	x	x
COc1ccc(-c2cc3nc(C)cc(C)n3n2)c(OC)c1	4	0.35	0	0.36	0.97	x	x
COc1cc(OC)cc(C(=O)N2CCN(c3ncccn3)CC2)c1	9	0.95	0	0.2	-0.42	x	x
O=C(c1ccc(F)cc1)C(CN1CCOCC1)c1ccccc1 (centres undefined)	75	-0.38	-2	-0.024	-0.92	x	x
Cc1nnc(SCC(=O)Nc2cccc(C(F)(F)F)c2)[nH]c1=O	-2	0.95	0	0.61	-0.033	x	x
COc1ccc(CCNS(=O)(=O)c2cccc(C(=O)O)c2)cc1OC	6	0.56	-1	-0.58	-0.015	x	x
CC(=O)Cc1nsc(NC(=O)c2ccc(COc3ccccc3)o2)n1	-2	0.1	-1	-1.1	-0.00079	x	x
SMILES	S1P1 ag pot	D1 mod	S1P3 ag	M1 ag	M1 antagonist	M1 agonist conf	M4 agonist ctr
CC1(C)Cc2c(C#N)c(SCCOc3ccccc3)nc(N3CCOCC3)c2CO1	6	x	-4	4.1*	-0.33	-9.7	u
COC(=O)C1=C(C)NC(C)=C(C(=O)OC)C1c1cn(-c2ccccc2)nc1-c1ccco1	x	0.68	x	-0.06	0.0064	x	x
O=C(NCCC1=CCCCC1)C1CCCN(c2nc3ccccc3o2)C1 (centres undefined)	25	-0.86	0	6.8*	-0.27	u	u
CC(Sc1cccc(C(F)(F)F)c1)C(=O)NC(N)=O (centres undefined)	9	x	-1	-0.43	-0.52	x	x
Cc1ccccc1S(=O)(=O)Cc1ccc(C(=O)N2CCN(c3ccc(F)cc3)CC2)o1	5	0.61	-1	3.2*	-0.86	-9.4	-54
Cc1nn(CCc2nc(-c3ccco3)cs2)c2[nH]c(=O)cc(C(F)(F)F)c12	-29	x	1	-0.37	0.28	x	x
CCN=C(NCC)SC1CC(=O)N(c2cccc(OCC)c2)C1=O (centres undefined)	-19	-0.91	0	14*	-2.6*	-3.6	-22
Cc1cc(C)c2c(CC(=O)N(CCC#N)Cc3cccnc3)coc2c1	x	0.056	-1	-0.75	0.041	x	x
Cc1cc(NS(=O)(=O)c2ccc(NC(=O)COc3ccccc3Cl)cc2)no1	8	1.1	0	-0.36	-0.97	x	x
Cc1ccc(CNC(=O)C2CCCN(c3nc4ccccc4o3)C2)cc1 (centres undefined)	-11	0.65	-2	-0.72	0.32	x	x
CC1CN(c2nc3ccccc3nc2C(C#N)C(=O)NC2CCCCC2)CC(C)O1 (centres undefined)	7	0.71	-1	41*	0.1	-31*	-62
CCOc1ccc(C2C=C(c3ccc(C)cc3)Nc3ncnn32)cc1 (centres undefined)	13	-0.58	-1	5.5*	-0.86	129*	u
Cc1nnc(C)n1/N=C/c1cc(Br)cc(Br)c1O	26	x	-2	27*	0.71	143*	u
COCC(C)n1c(C)cc(C(=O)CSc2nc3ccccc3c(=O)[nH]2)c1C (centres undefined)	42	x	0	2.8*	0.74	-15	-21
CCN=C1SC(CC(=O)Nc2ccc(C(F)(F)F)cc2)C(=O)N1CC (centres undefined)	-16	x	-2	12*	-2.9*	u	-48
Cc1cc(C)nc(NCCCc2ccccc2)n1	-8	x	0	x	x	x	x
O=C1CCCN1CCCNc1ncnc2c1cnn2-c1ccc(Cl)cc1	-22	-1.9	-1	3.1*	0.3	13	-28
Cc1cc(C)n(-c2nc(NCC3CCCO3)c3c4c(sc3n2)COC(C)(C)C4)n1 (centres undefined)	-74	1.2	3	3.4*	-0.99	-18	-17
Cc1occc1-c1nnc(SCC(=O)NC(=O)NC(C)C)n1N	-32	-0.82	0	-0.85	-0.57	x	x
Cc1ccc(NC(=O)Cc2nn(C)c(=O)c3ccccc23)cc1F	x	x	x	5.5*	-2.3	-5.1	u
CSc1nc(Oc2ccc(=O)[nH]n2)nc(N(C)C)n1	-6	x	0	-0.84	0.54	x	x
COCC(C)n1c(C)cc(C(=O)COC(=O)c2c(NC(C)=O)sc(C)c2C)c1C (centres undefined)	-13	1.6	-1	-0.61	-0.38	x	x
N#CC(C(=O)NCc1ccccc1)c1nc2ccccc2nc1N1CCCC1 (centres undefined)	-34	2.1	0	177*	-17*	1394*	794*

From PubChem BioAssay
